Assay results from ChEMBL document CHEMBL3822448, “The chemical synthesis and preliminary biological studies of phosphodiester and phosphorothioate analogues of 2-methoxy-lysophosphatidylethanolamine” (2016).
The source made the active and inactive calls. The calls are words filed in the database; no cut-off is given here.

Key:
PC-3 [1] = experiment: Cytotoxicity against human PC3 cells assessed as reduction in cell viability at 5 uM after 24 to 48 hrs by resazurin-based prestoblue assay; assay type: functional
How it was run: (§1)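 PC3 human prostate cancer cells (express LPA1 receptor) seeded at 5,000/well, cultured 24 and 48 h, then treated with LPE analogues at 5, 10, 25 or 50 μM for 24 or 48 h. Viability read with resazurin-based PrestoBlue reagent and expressed as % of untreated control (100%). Means ± SD of at least three independent experiments; P < 0.05 versus control.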

[2] = (§2) Cytotoxicity against human PC3 cells assessed as reduction in cell viability at 25 uM after 48 hrs by resazurin-based prestoblue assay; assay type: functional, PC-3; how it was run: as §1
[3] = (§3) Cytotoxicity against human PC3 cells assessed as reduction in cell viability at 50 uM after 48 hrs by resazurin-based prestoblue assay; assay type: functional, PC-3; how it was run: as §1
PC-3 [4] = experiment: Cytotoxicity against human PC3 cells assessed as reduction in cell viability at 10 uM after 24 to 48 hrs by resazurin-based prestoblue assay; assay type: functional; how it was run: as §1
PC-3 [5] = experiment: (§4) Cytotoxicity against human PC3 cells assessed as reduction in cell viability at 10 uM after 48 hrs by resazurin-based prestoblue assay; assay type: functional; how it was run: as §1
PC-3 [6] = experiment: as §2; assay type: functional; how it was run: as §1
PC-3 [7] = experiment: as §3; assay type: functional; how it was run: as §1
PC-3 [8] = experiment: Cytotoxicity against human PC3 cells assessed as reduction in cell viability at 50 uM after 24 to 48 hrs by resazurin-based prestoblue assay; assay type: functional; how it was run: as §1
[9] = as §4; assay type: functional, PC-3; how it was run: as §1
[10] = Cytotoxicity against human PC3 cells assessed as reduction in cell viability at 10 uM after 24 hrs by resazurin-based prestoblue assay; assay type: functional, PC-3; how it was run: as §1

SMILES	Activity (PC-3 [1])	Activity [2] [%]	Activity [3] [%]	Activity (PC-3 [4])	Activity (PC-3 [5])	Activity (PC-3 [6])	Activity (PC-3 [7])	Activity (PC-3 [8])	Activity [9] [%]	Activity [10] [%]
CCCCCCCCCCCCCCCC(=O)OCC(COP(=O)(S)OCCN)OC (configuration not stated)	inactive	79.1	70	inactive	–	–	–	–	–	–
CCCCCCCCCCCCCC(=O)OCC(COP(=O)(S)OCCN)OC (mixture of isomers)	inactive	59.8	43.8	inactive	–	–	–	–	–	–
CCCCCCCC/C=C\CCCCCCCC(=O)OCC(COP(=O)(O)OCCN)OC (mixture of isomers)	inactive	–	–	inactive	Active	Active	Active	–	–	–
CCCCCCCC/C=C\CCCCCCCC(=O)OCC(COP(=O)(S)OCCN)OC (mixture of isomers)	inactive	–	–	inactive	–	–	–	inactive	–	–
CCCCCCCCCCCCCCCCCC(=O)OCC(COP(=O)(S)OCCN)OC (mixture of isomers)	inactive	–	–	inactive	–	–	–	inactive	–	–
CCCCCCCCCCCCCCCC(=O)OCC(COP(=O)(O)OCCN)OC (racemic)	inactive	49.5	24.9	–	–	–	–	–	78.8	–
CCCCCCCCCCCCCC(=O)OCC(COP(=O)(O)OCCN)OC (racemic)	–	22.7	6.3	–	–	–	–	–	59.8	68.2
CCCCCCCCCCCCCCCCCC(=O)OCC(COP(=O)(O)OCCN)OC (racemic)	inactive	–	–	inactive	Active	Active	Active	–	–	–
